Source: ChEMBL document CHEMBL1146641, “Synthesis of 3-O-acyl/3-benzylidene/3-hydrazone/3-hydrazine/17-carboxyacryloyl ester derivatives of betulinic acid as anti-angiogenic agents” (Bioorg Med Chem Lett, 2004)
≈ marks a conversion by molar mass, not a printed value.

Experiments:
ECV-304 [1] = experiment: Cytotoxic activity against ECV304 (human endothelial) cell line.; format: functional, cell-based
In short: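 1.5 × 10⁴ cells exposed 72 h to compounds in DMSO (final DMSO <0.1%) at 0.5–4 µg/mL, in triplicate wells. Viability read by MTT. Experiment repeated three times; mean IC50 (half-maximal cytotoxicity) reported.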

[2] = Ratio of IC50 against DU145 prostate tumor cell line to IC50 of human endothelial ECV304 cell line; format: functional, ECV-304
In short: (§1)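 Endothelial selectivity ratio = IC50 on the tumor line / IC50 on ECV304. […] Wells in triplicate, experiments in triplicate, mean IC50 used. Ratio <10 rated low, 10–20 moderate, >20 high.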

[3] = Ratio of IC50 against HT-29 colon tumor cell line to IC50 of human endothelial ECV304 cell line; format: functional; in short: as §1
[4] = Ratio of IC50 against L132 Lung tumor cell line to IC50 of human endothelial ECV304 cell line; format: functional; in short: as §1
ECV-304 [5] = experiment: Ratio of IC50 against PA-1 ovary tumor cell line to IC50 of human endothelial ECV304 cell line; format: functional, Female gonad; in short: as §1
ECV-304 [6] = experiment: Inhibition of tube-like structure formation in ECV304 (human endothelial) cell line.; format: functional

SMILES	IC50 (ECV-304 [1])	ECS ratio [2]	ECS ratio [3]	ECS ratio [4]	ECS ratio (ECV-304 [5])	Inhibition (ECV-304 [6])
C=C(C)[C@@H]1CC[C@]2(C(=O)O)CC[C@]3(C)[C@H](CC[C@@H]4[C@@]5(C)CCC(=O)C(C)(C)[C@@H]5CC[C@]43C)[C@@H]12 [BETUNOLIC ACID]	< 4 mg/L	–	–	–	–	–
C=C(C)[C@@H]1CC[C@]2(C(=O)O)CC[C@]3(C)C(CCC4[C@@]5(C)CC[C@H](OC(=O)c6ccc(CCCCCCC)cc6)C(C)(C)C5CC[C@]43C)C12 (stereo not given in full)	1.7 mg/L (≈ 2.58 µM)	>5.8	>5.89	4.1	>2.3	–
C=C(C)[C@@H]1CC[C@]2(C(=O)O)CC[C@]3(C)C(CCC4[C@@]5(C)CC/C(=N\Nc6ccccc6)C(C)(C)C5CC[C@]43C)C12 (stereo not given in full)	2.4 mg/L (≈ 4.41 µM)	2.7	4.2	1.9	2.08	–
COc1ccc(NNC2CC[C@@]3(C)C(CC[C@]4(C)C3CCC3C5[C@H](C(C)C)CC[C@]5(C(=O)O)CC[C@]34C)C2(C)C)cc1 (stereo not given in full)	0.4 mg/L (≈ 0.691 µM)	21.1	0.87	–	–	–
C=CC(=O)OC(=O)[C@]12CC[C@@H](C(=C)C)C1C1CCC3[C@@]4(C)CC[C@H](O)C(C)(C)C4CC[C@@]3(C)[C@]1(C)CC2 (stereo not given in full)	4 mg/L (≈ 7.83 µM)	>2.5	2.5	0.43	>1	–
CC(C)[C@@H]1CC[C@]2(C(=O)O)CC[C@]3(C)C(CCC4[C@@]5(C)CC/C(=N\Nc6ccccc6)C(C)(C)C5CC[C@]43C)C12 (stereo not given in full)	< 4 mg/L	–	–	–	–	–
CC(C)[C@@H]1CC[C@]2(C(=O)O)CC[C@]3(C)C(CCC4[C@@]5(C)CC[C@H](OC(=O)c6ccccc6C(F)(F)F)C(C)(C)C5CC[C@]43C)C12 (stereo not given in full)	2.6 mg/L (≈ 4.12 µM)	>1.5	3.84	1.5	>1.53	–
CC(C)[C@@H]1CC[C@]2(C(=O)O)CC[C@]3(C)C(CCC4[C@@]5(C)CC/C(=N\O)C(C)(C)C5CC[C@]43C)C12 (stereo not given in full)	< 4 mg/L	–	–	–	–	–
C=C(C)[C@@H]1CC[C@]2(C(=O)O)CC[C@]3(C)C(CCC4[C@@]5(C)CC[C@H](OC(=O)Cc6cc(OC)ccc6OC)C(C)(C)C5CC[C@]43C)C12 (stereo not given in full)	1.8 mg/L (≈ 2.84 µM)	0.55	>5.6	2.5	–	–
CC(C)[C@@H]1CC[C@]2(C(=O)O)CC[C@]3(C)C(CCC4[C@@]5(C)CCC(/N=C/c6ccc(F)c(F)c6)C(C)(C)C5CC[C@]43C)C12 (stereo not given in full)	0.35 mg/L (≈ 0.602 µM)	6.2	11.4	7.1	3.7	32%
COc1ccc(N/N=C2\CC[C@@]3(C)C(CC[C@]4(C)C3CCC3C5[C@H](C(C)C)CC[C@]5(C(=O)O)CC[C@]34C)C2(C)C)cc1 (stereo not given in full)	< 4 mg/L	–	–	–	–	–
CC(C)[C@@H]1CC[C@]2(C(=O)O)CC[C@]3(C)C(CCC4[C@@]5(C)CCC(=O)C(C)(C)C5CC[C@]43C)C12 (stereo not given in full)	< 4 mg/L	–	–	–	–	–
CC(C)[C@@H]1CC[C@]2(C(=O)O)CC[C@]3(C)C(CCC4[C@@]5(C)CCC(N)C(C)(C)C5CC[C@]43C)C12 (stereo not given in full)	< 4 mg/L	–	–	–	–	–
CC(C)[C@@H]1CC[C@]2(C(=O)O)CC[C@]3(C)C(CCC4[C@@]5(C)CC[C@H](O)C(C)(C)C5CC[C@]43C)C12 (stereo not given in full) [DIHYDROBETULINIC ACID]	< 4 mg/L	–	–	–	–	–
CC(C)[C@@H]1CC[C@]2(C(=O)O)CC[C@]3(C)C(CCC4[C@@]5(C)CCC(NNc6ccccc6)C(C)(C)C5CC[C@]43C)C12 (stereo not given in full)	0.5 mg/L (≈ 0.911 µM)	19.8	3.5	1.6	7	–
CC(C)[C@@H]1CC[C@]2(C(=O)O)CC[C@]3(C)C(CCC4[C@@]5(C)CCC(/N=C/c6ccc(F)cc6F)C(C)(C)C5CC[C@]43C)C12 (stereo not given in full)	2.4 mg/L (≈ 4.12 µM)	1.04	2.04	1.4	0.54	48%
CC(C)[C@@H]1CC[C@]2(C(=O)O)CC[C@]3(C)C(CCC4[C@@]5(C)CC[C@H](OC(=O)c6cc(F)cc(F)c6)C(C)(C)C5CC[C@]43C)C12 (stereo not given in full)	0.7 mg/L (≈ 1.17 µM)	4.5	>14.3	1.7	–	–
C=C(C)[C@@H]1CC[C@]2(C(=O)O)CC[C@]3(C)C(CCC4[C@@]5(C)CC[C@H](OC(=O)c6ccc(CCCCC)cc6)C(C)(C)C5CC[C@]43C)C12 (stereo not given in full)	1.9 mg/L (≈ 3.01 µM)	1.05	1.84	3.1	>2.1	–
CC(C)[C@@H]1CC[C@]2(C(=O)O)CC[C@]3(C)C(CCC4[C@@]5(C)CC[C@H](OC(=O)c6ccc(F)cc6F)C(C)(C)C5CC[C@]43C)C12 (stereo not given in full)	0.7 mg/L (≈ 1.17 µM)	3.5	2.4	1.5	2.3	20%
C=C(C)[C@@H]1CC[C@]2(C(=O)O)CC[C@]3(C)C(CCC4[C@@]5(C)CC[C@H](OC(=O)c6cccc(C(F)(F)F)c6)C(C)(C)C5CC[C@]43C)C12 (stereo not given in full)	0.9 mg/L (≈ 1.43 µM)	>11.1	>11.1	3	>4.4	–
C=CC(=O)OC(=O)[C@]12CC[C@@H](C(C)C)C1C1CCC3[C@@]4(C)CC[C@H](O)C(C)(C)C4CC[C@@]3(C)[C@]1(C)CC2 (stereo not given in full)	2 mg/L (≈ 3.9 µM)	>2	5	2	0.75	–
C=C(C)[C@@H]1CC[C@]2(C(=O)O)CC[C@]3(C)[C@H](CC[C@@H]4[C@@]5(C)CC[C@H](O)C(C)(C)[C@@H]5CC[C@]43C)[C@@H]12 [BETULINIC ACID]	1.2 mg/L (≈ 2.63 µM)	2.2	–	1	3.2	–
